Reference: ChEMBL document CHEMBL1142153, “Pharmacokinetics and disposition of CS-023 (RO4908463), a novel parenteral carbapenem, in animals” (Antimicrob Agents Chemother, 2007)
Values belong to the molecule of their own block, whether it stands above or below them.

Key:
[1] = system: Rattus norvegicus; test: Biliary excretion in bile duct cannulated rat assessed as radioactivity at 10 mg/kg, iv after 48 h; type: ADME, organism-based; set-up: dose 10 mg/kg, route intravenous; settings: in vivo
Outline: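 Rats had bile-duct cannulation by laparotomy under diethyl ether and were housed in Bollman cages. They were then dosed i.v. with [14C]CS-023 at 10 mg/kg in saline. Bile was collected on ice over set intervals, and radioactivity was measured by liquid scintillation counting.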

[2] = system: Macaca fascicularis; test: AUC (0-inf) in monkey assessed as radioactivity at 10 mg/kg, iv; settings: cynomolgus monkey, in vivo
[3] = system: Rattus norvegicus; test: Urinary excretion ratio in rat assessed as radioactivity at 10 mg/kg, iv after 7 days; type: ADME, organism-based, Urine; set-up: dose 10 mg/kg, route intravenous; settings: in vivo, 168 h
Outline: (§1)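 Rats were dosed i.v. via the tail vein with [14C]CS-023 at 10 mg/kg (4.58 MBq/kg) in saline, then kept in individual metabolic cages for separate urine and feces collection over 7 days. Samples up to 24 h were collected at around 4°C into 0.5 M MOPS pH 6.0, and feces were homogenized. Radioactivity was measured by liquid scintillation counting. Parent drug and metabolite were apportioned by silica TLC (3% NaCl:acetonitrile 2:1) with imaging-plate analysis. n=4.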

[4] = system: Rattus norvegicus; test: Fecal excretion ratio in rat assessed as radioactivity at 10 mg/kg, iv after 7 days; type: ADME, organism-based; set-up: dose 10 mg/kg, route intravenous; settings: in vivo, 168 h; outline: as §1
[5] = system: Macaca fascicularis; test: Urinary excretion ratio in monkey assessed as radioactivity at 10 mg/kg, iv after 7 days; settings: cynomolgus monkey, in vivo, 168 h
[6] = system: Rattus norvegicus; test: AUC (0-inf) in rat assessed as radioactivity at 10 mg/kg, iv; type: ADME, organism-based, Plasma; set-up: time infinity, dose 10 mg/kg, route intravenous; settings: in vivo
Outline: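 [14C]CS-023 with unlabeled drug in saline, 10 mg/kg single i.v. bolus (rats via tail vein, 4.58 MBq/kg; monkeys via cephalic vein, 3 MBq/kg). Blood drawn with heparin (rat jugular, monkey femoral vein) at set times. Plasma centrifuged at 4°C, and total radioactivity counted by liquid scintillation with tissue solubilizer. Quantitation limit was twice background.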

[7] = system: Macaca fascicularis; test: Fecal excretion ratio in monkey assessed as radioactivity at 10 mg/kg, iv after 7 days; settings: cynomolgus monkey, in vivo, 168 h
[8] = system: Macaca fascicularis; test: Volume of distribution at steady state in monkey at 10 mg/kg, iv; settings: cynomolgus monkey, in vivo, read-out: Vss
[9] = Volume of distribution at steady state in dog at 10 mg/kg, iv; type: ADME, organism-based, Canis lupus familiaris; set-up: dose 10 mg/kg, route intravenous; settings: in vivo, read-out: Vss
Outline: (§2)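 Single i.v. bolus of CS-023 in saline into the foreleg saphenous vein of dogs at 5, 10 or 25 mg/kg; serial blood from the same vein. Plasma separated at 4°C, mixed 1:1 with 500 mM MOPS pH 6.0 containing internal standard, and analysed by two-column HPLC with UV at 304 nm; linear 1–500 µg/ml. kel from log-linear terminal slope, t1/2 = 0.693/kel; AUC by trapezoids plus Clast/kel; CL = dose/AUC; Vss = CL × MRT. n=3.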

[10] = Protein binding in rat serum at 100 ug/ml; type: ADME, cell-free; settings: read-out: PPB (converted)
Outline: (§3)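 Serum was spiked with CS-023 in water to a final 20 or 100 µg/ml and incubated for 5 min at 37°C. It was then ultrafiltered by centrifugation at 2,000 x g for 10 min at room temperature. Drug in serum before filtration (Ct) and in the filtrate (Cf) was measured by HPLC-UV. Bound % = (Ct − Cf)/Ct × 100; n=4.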

[11] = Protein binding in dog serum at 100 ug/ml; type: ADME, cell-free, Canis lupus familiaris; settings: read-out: PPB (converted); outline: as §3
[12] = system: Macaca fascicularis; test: Clearance in monkey at 25 mg/kg, iv; settings: cynomolgus monkey, in vivo
[13] = Volume of distribution at steady state in rat at 50 mg/kg, iv; type: ADME, organism-based; set-up: dose 50 mg/kg, route intravenous; settings: in vivo, read-out: Vss
Outline: (§4)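 Rats dosed once by tail-vein bolus of CS-023 in saline; blood drawn serially from the jugular vein and plasma separated at 4°C. Plasma mixed 1:1 with 500 mM MOPS pH 6.0 containing p-acetamidophenol internal standard and assayed by HPLC with UV at 304 nm (linear 1 to 500 µg/ml). Vss = CL (dose/AUC0-∞) × mean residence time.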

[14] = Clearance in rat at 10 mg/kg, iv; type: ADME, organism-based; set-up: dose 10 mg/kg, route intravenous; settings: in vivo
Outline: (§5)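 Rats received CS-023 in saline by tail-vein bolus at 10, 25 or 50 mg/kg; jugular blood was drawn serially. Plasma mixed with an equal volume of 500 mM MOPS pH 6.0 containing internal standard, then HPLC with UV at 304 nm (linear 1–500 µg/ml). Log-linear terminal kel gave t1/2; AUC by trapezoidal rule + Clast/kel; CL = dose/AUC0-inf. n=3.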

[15] = system: Macaca fascicularis; test: Half life in monkey at 10 mg/kg, iv; settings: cynomolgus monkey, in vivo
[16] = system: Rattus norvegicus; test: Fecal excretion in rat assessed as radioactivity at 10 mg/kg, iv after 24 h; type: ADME, organism-based; set-up: dose 10 mg/kg, route intravenous; settings: in vivo; outline: as §1
[17] = system: Macaca fascicularis; test: Half life in monkey at 5 mg/kg, iv; settings: cynomolgus monkey, in vivo
[18] = Half life in rat at 50 mg/kg, iv; type: ADME, organism-based; set-up: dose 50 mg/kg, route intravenous; settings: in vivo; outline: as §5
[19] = AUC (0-inf) in rat at 50 mg/kg, iv; type: ADME, organism-based; set-up: time infinity, dose 50 mg/kg, route intravenous; settings: plasma; outline: as §5
[20] = Half life in dog at 10 mg/kg, iv; type: ADME, organism-based, Canis lupus familiaris; set-up: dose 10 mg/kg, route intravenous; settings: in vivo; outline: as §2
[21] = Clearance in dog at 5 mg/kg, iv; type: ADME, organism-based, Canis lupus familiaris; set-up: dose 5 mg/kg, route intravenous; settings: in vivo; outline: as §2
[22] = Half life in dog at 25 mg/kg, iv; type: ADME, organism-based, Canis lupus familiaris; set-up: dose 25 mg/kg, route intravenous; settings: in vivo; outline: as §2
[23] = system: Macaca fascicularis; test: Half life in monkey at 25 mg/kg, iv; settings: cynomolgus monkey, in vivo
[24] = system: Macaca fascicularis; test: Volume of distribution at steady state in monkey at 5 mg/kg, iv; settings: cynomolgus monkey, in vivo, read-out: Vss
[25] = Volume of distribution at steady state in rat at 10 mg/kg, iv; type: ADME, organism-based; set-up: dose 10 mg/kg, route intravenous; settings: in vivo, read-out: Vss; outline: as §4
[26] = AUC (0-inf) in dog at 10 mg/kg, iv; type: ADME, organism-based, Canis lupus familiaris; set-up: dose 10 mg/kg, route intravenous, time infinity; settings: plasma; outline: as §2
[27] = species on record: Macaca fascicularis; test: Protein binding in monkey serum at 100 ug/ml; settings: cynomolgus monkey, read-out: PPB (converted)
[28] = system: Macaca fascicularis; test: AUC (0-inf) in monkey at 25 mg/kg, iv; settings: cynomolgus monkey, plasma
[29] = Half life in rat at 25 mg/kg, iv; type: ADME, organism-based; set-up: dose 25 mg/kg, route intravenous; settings: in vivo; outline: as §5
[30] = Protein binding in rat serum at 20 ug/ml; type: ADME, cell-free; settings: read-out: PPB (converted); outline: as §3
[31] = Protein binding in dog serum at 20 ug/ml; type: ADME, cell-free, Canis lupus familiaris; settings: read-out: PPB; outline: as §3
[32] = system: Macaca fascicularis; test: Volume of distribution at steady state in monkey at 25 mg/kg, iv; settings: cynomolgus monkey, in vivo, read-out: Vss
[33] = Volume of distribution at steady state in rat at 25 mg/kg, iv; type: ADME, organism-based; set-up: dose 25 mg/kg, route intravenous; settings: in vivo, read-out: Vss; outline: as §4
[34] = AUC (0-inf) in rat at 10 mg/kg, iv; type: ADME, organism-based; set-up: dose 10 mg/kg, route intravenous, time infinity; settings: plasma; outline: as §5
[35] = system: Macaca fascicularis; test: Clearance in monkey at 5 mg/kg, iv; settings: cynomolgus monkey, in vivo
[36] = Clearance in rat at 25 mg/kg, iv; type: ADME, organism-based; set-up: dose 25 mg/kg, route intravenous; settings: in vivo; outline: as §5
[37] = system: Macaca fascicularis; test: AUC (0-inf) in monkey at 5 mg/kg, iv; settings: cynomolgus monkey, plasma
[38] = Clearance in dog at 25 mg/kg, iv; type: ADME, organism-based, Canis lupus familiaris; set-up: dose 25 mg/kg, route intravenous; settings: in vivo; outline: as §2
[39] = system: Macaca fascicularis; test: AUC (0-inf) in monkey at 10 mg/kg, iv; settings: cynomolgus monkey, plasma
[40] = Half life in dog at 5 mg/kg, iv; type: ADME, organism-based, Canis lupus familiaris; set-up: dose 5 mg/kg, route intravenous; settings: in vivo; outline: as §2
[41] = AUC (0-inf) in dog at 5 mg/kg, iv; type: ADME, organism-based, Canis lupus familiaris; set-up: time infinity, dose 5 mg/kg, route intravenous; settings: plasma; outline: as §2
[42] = AUC (0-inf) in rat at 25 mg/kg, iv; type: ADME, organism-based; set-up: time infinity, dose 25 mg/kg, route intravenous; settings: plasma; outline: as §5
[43] = AUC (0-inf) in dog at 25 mg/kg, iv; type: ADME, organism-based, Canis lupus familiaris; set-up: time infinity, dose 25 mg/kg, route intravenous; settings: plasma; outline: as §2
[44] = system: Rattus norvegicus; test: Urinary excretion in rat assessed as radioactivity at 10 mg/kg, iv after 24 h; type: ADME, organism-based, Urine; set-up: dose 10 mg/kg, route intravenous; settings: in vivo; outline: as §1
[45] = species on record: Macaca fascicularis; test: Protein binding in monkey serum at 20 ug/ml; settings: cynomolgus monkey, read-out: PPB (converted)
[46] = Half life in rat at 10 mg/kg, iv; type: ADME, organism-based; set-up: dose 10 mg/kg, route intravenous; settings: in vivo; outline: as §5
[47] = Volume of distribution at steady state in dog at 25 mg/kg, iv; type: ADME, organism-based, Canis lupus familiaris; set-up: dose 25 mg/kg, route intravenous; settings: in vivo, read-out: Vss; outline: as §2
[48] = Clearance in dog at 10 mg/kg, iv; type: ADME, organism-based, Canis lupus familiaris; set-up: dose 10 mg/kg, route intravenous; settings: in vivo; outline: as §2
[49] = system: Macaca fascicularis; test: Clearance in monkey at 10 mg/kg, iv; settings: cynomolgus monkey, in vivo
[50] = Clearance in rat at 50 mg/kg, iv; type: ADME, organism-based; set-up: dose 50 mg/kg, route intravenous; settings: in vivo; outline: as §5
[51] = Volume of distribution at steady state in dog at 5 mg/kg, iv; type: ADME, organism-based, Canis lupus familiaris; set-up: dose 5 mg/kg, route intravenous; settings: in vivo, read-out: Vss; outline: as §2

Activity [1]: 0.54% | AUC [2]: 87.4 µg·h/mL | Activity [3]: 87.1% | Activity [4]: 12.5% | Activity [5]: 88% | AUC [6]: 26.8 µg·h/mL | Activity [7]: 7.5%
SMILES: C[C@@H](O)[C@H]1C(=O)N2[C@@H]1[C@@H](C)C(S[C@H]1C[C@@H](C(=O)N3CC[C@H](NC(=O)CNC(=N)N)C3)N(C)C1)=[14C]2C(=O)O

Vd [8]: 0.172 L/kg | Vd [9]: 0.259 L/kg | fraction unbound at 100 ug/ml [10]: 0.941 | fraction unbound at 100 ug/ml [11]: 0.946 | clearance [12]: 0.104 L/h/kg | Vd [13]: 0.22 L/kg | clearance [14]: 1.01 L/h/kg | half-life [15]: 83.4 min | Activity [16]: 3.1% | half-life [17]: 79.2 min | half-life [18]: 12 min | AUC(0-inf) [19]: 55 µg·h/mL | half-life [20]: 45 min | clearance [21]: 0.266 L/h/kg | half-life [22]: 52.8 min | half-life [23]: 86.4 min | Vd [24]: 0.176 L/kg | Vd [25]: 0.199 L/kg | AUC(0-inf) [26]: 39.9 µg·h/mL | fraction unbound at 100 ug/ml [27]: 0.849 | AUC(0-inf) [28]: 244 µg·h/mL | half-life [29]: 11.4 min | fraction unbound at 20 ug/ml [30]: 0.95 | fraction unbound at 20 ug/ml [31]: 0.91 | Vd [32]: 0.184 L/kg | Vd [33]: 0.218 L/kg | AUC(0-inf) [34]: 10.2 µg·h/mL | clearance [35]: 0.106 L/h/kg | clearance [36]: 0.906 L/h/kg | AUC(0-inf) [37]: 48.6 µg·h/mL | clearance [38]: 0.196 L/h/kg | AUC(0-inf) [39]: 104 µg·h/mL | half-life [40]: 45 min | AUC(0-inf) [41]: 18.8 µg·h/mL | AUC(0-inf) [42]: 28.4 µg·h/mL | AUC(0-inf) [43]: 129 µg·h/mL | Activity [44]: 29.6% | fraction unbound at 20 ug/ml [45]: 0.844 | half-life [46]: 9.6 min | Vd [47]: 0.228 L/kg | clearance [48]: 0.251 L/h/kg | clearance [49]: 0.0972 L/h/kg | clearance [50]: 0.912 L/h/kg | Vd [51]: 0.269 L/kg
SMILES: C[C@@H](O)[C@H]1C(=O)N2C(C(=O)O)=C(S[C@H]3C[C@@H](C(=O)N4CC[C@H](NC(=O)CNC(=N)N)C4)N(C)C3)[C@H](C)[C@H]12 [TOMOPENEM]
